AHR activator = AHR activators, primary screen, cell-based, luminescence, luciferase reporter, human | Aryl hydrocarbon receptor (Homo sapiens), P35869 | AHR-responsive luciferase reporter cells | activation, % at 5 µM | actives 2.5% (n = 320,000); in the data active means activation above about 47%
APOBEC3G inh = APOBEC3G DNA deaminase inhibitors, primary screen, biochemical, fluorescence, single-stranded DNA substrate, uHTS; actives 0.28% (n = 330,000); DNA dC->dU-editing enzyme APOBEC-3G (Homo sapiens), Q9HC16; AID 493012, 2011; inhibition, % at 20 µM; recombinant A3G, ssDNA deamination FAM/TAMRA fluorescence;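 active means inhibition of at least 40% at 20 µM, with no more than 30% in the related APOBEC3A deaminase screen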
Target sequence (Q9HC16 whole entry, looked up): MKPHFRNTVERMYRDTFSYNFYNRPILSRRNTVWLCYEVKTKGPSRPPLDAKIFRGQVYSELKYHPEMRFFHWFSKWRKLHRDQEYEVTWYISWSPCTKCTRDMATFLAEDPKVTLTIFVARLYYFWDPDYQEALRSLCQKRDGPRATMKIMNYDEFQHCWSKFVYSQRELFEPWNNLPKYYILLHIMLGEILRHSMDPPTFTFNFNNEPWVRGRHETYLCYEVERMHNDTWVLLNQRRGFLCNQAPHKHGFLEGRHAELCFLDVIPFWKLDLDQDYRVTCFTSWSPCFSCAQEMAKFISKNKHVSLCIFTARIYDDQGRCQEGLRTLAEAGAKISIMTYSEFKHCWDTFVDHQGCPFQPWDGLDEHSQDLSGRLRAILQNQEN
UCH37 inh = inhibitors of human UCH37 deubiquitinase, primary screen, biochemical, Ub-AMC cleavage, fluorescence; actives 0.33% (n = 330,000); Ubiquitin carboxyl-terminal hydrolase isozyme L5 (Homo sapiens), Q9Y5K5; purified proteasome/UCH37; inhibition, % (concentration not given with the values);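 active means mean inhibition over replicate wells above about 20%, limit read from the data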
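System: Proteasome-associated human UCH37 deubiquitinase; Input: 0.15 nM proteasome in added enzyme buffer; Also added: Ub-AMC substrate from 1 µM stock; Incubation: 30 min compound-proteasome preincubation then 25 min substrate reaction, room temperature; Detection: fluorescence, ex 355 nm, em 460 nm; Read-out: % inhibition of Ub-AMC cleavage fluorescence; Benchmarks: no-proteasome and no-compound wells.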
PolyA inhibitor = polyadenylation inhibitors in yeast reporter cells, primary screen, luminescence, S. cerevisiae; S. cerevisiae SKY197-pL101 polyadenylation reporter, beta-gal luminescence; efflux-impaired pdr1/pdr3 knockout yeast; score 100 = 6 SD above DMSO; activity score, % at 12 µM; actives 0.02% (n = 300,000);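 active means lowest replicate activity score at least 50, where 100 means six control SD above control mean; inconclusive means lowest score under 50 but half or more replicates reach 50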;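 further: yeast exposed to compound for 9 h at 30 °C; higher score means more reporter readthrough which indicates perturbed polyadenylation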
APOBEC3A inh = APOBEC3A ssDNA deaminase inhibitors, primary screen, selectivity assay for APOBEC3G inhibitor project, biochemical, FAM/TAMRA oligo cleavage fluorescence; recombinant A3A, FAM/TAMRA ssDNA deamination fluorescence; inhibition, % at 20 µM; actives 0.41% (n = 330,000); DNA dC->dU-editing enzyme APOBEC-3A (Homo sapiens), P31941;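 active means at least 40% inhibition at 20 µM here, with at most 30% in a related deaminase screen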
Target sequence (P31941 whole entry, looked up): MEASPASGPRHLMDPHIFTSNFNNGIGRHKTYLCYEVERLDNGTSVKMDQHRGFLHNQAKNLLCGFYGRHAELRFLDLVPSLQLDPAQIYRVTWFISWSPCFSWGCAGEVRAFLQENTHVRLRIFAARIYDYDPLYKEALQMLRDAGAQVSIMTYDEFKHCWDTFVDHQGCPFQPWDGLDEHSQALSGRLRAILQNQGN
Arrestin-AP2 inh = inhibitors of beta-arrestin/AP2 binding, primary screen, biochemical, GPCR trafficking, flow cytometry; beta-arrestin 1 C-terminal peptide binding to AP2 beta2-adaptin appendage (human); FITC-arrestin peptide / GST-AP2 beads; AP2 beta2 appendage carries R879A mutation; inhibition, % at 10 µM; actives 0.31% (n = 340,000); AID 504490, 2011;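 active means inhibition above a set limit, near 3 SD of compounds lacking own fluorescence, cut at about 54% in these data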
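system = GST-tagged AP2 beta2-adaptin appendage (R879A) on 4 µm glutathione beads | reagent = FITC-labelled arrestin peptide probe, 50 nM final | schedule = compound with beads 12 min RT, then probe 1 h RT | signal = HyperCyt-sampled flow cytometry, FL1 channel, ex 488/em 535 nm | read-out = percent response from loss of bead-bound FITC fluorescence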
Hits are given with their value; – = inactive; ? = inconclusive; · = not tested or not shown. An excerpt weighted towards active compounds, which were near 3.4% of everything screened.

SMILES | AHR activator | APOBEC3G inh | UCH37 inh | PolyA inhibitor | APOBEC3A inh | Arrestin-AP2 inh
CC(=O)N(CCc1ccccc1)Cc1cc2cc(C)ccc2[nH]c1=O | 54 | – | – | – | – | –
COc1ccc(-c2nn(-c3ccccc3)cc2C(=O)O)cc1 | – | – | – | – | – | –
CC(CC(=O)Nc1ccccn1)=NNC(=O)Cc1cccc2ccccc12 | · | · | – | · | · | ·
COc1ccccc1/C=C/C(=O)Nc1nc(N)n(-c2ccccc2)n1 | 78 | – | – | – | – | –
C#CCNC(=O)C1=C[C@@H](c2ccc(Br)cc2)[C@H](CCCO)[C@@H](OCC)O1 | – | – | 24 | – | – | –
Cn1c(=O)c(-c2cc(=O)[nH][nH]2)c(O)c2ccccc21 | 51 | – | – | – | – | –
CCOc1ccc(C=Nn2c(C3CCCCC3)n[nH]c2=S)cc1 | · | · | – | · | · | ·
COc1ccc(C=NNc2cc(N3CCCC3)nc(N3CCCC3)n2)cc1 | · | · | – | · | · | ·
CN(C)Cc1c(C(=O)NN=C/C=C/c2ccccc2)nnn1-c1nonc1N | · | · | – | · | · | ·
CCc1nnc(NC(=O)C2CCCO2)s1 (configuration not stated) | – | – | – | – | – | –
CC(=O)Nc1ccc(C=NNC(=O)c2cc3cc(C)ccc3nc2C)cc1 | · | · | – | · | · | ·
CCNCCNC(=O)c1c(O)c2cccc3c2n(c1=O)CCC3 | 60 | – | – | – | – | –
Cc1c(N=C2Nc3cccc4cccc2c34)c(=O)n(-c2ccccc2)n1C | 90 | – | – | – | – | –
Cc1cc(C)cc(OCC(=O)NCc2nc(-c3ccccc3)no2)c1 | – | – | – | – | – | –
CC(=O)n1cc(C=NNC(=O)c2sc(C)nc2C)c2ccccc21 | · | · | – | · | · | ·
COC(=O)N/N=C/c1cn(Cc2ccccc2F)c2ccccc12 | 57.6 | – | · | – | – | –
COc1ccc(CNC(=S)NN=Cc2ccncc2)cc1 | · | · | 34 | · | · | ·
Cc1csc2ncc(C(=O)NCc3ccccn3)c(=O)n12 | 47 | – | – | – | – | –
CN=c1sc2ccccc2n1CC(O)COCc1ccco1 (configuration not stated) | – | – | – | – | – | –
CC(=O)Nc1nc(-c2ccc(Cl)cc2)nc(C)c1C(C)=O | 73 | – | – | – | – | –
CCn1c(SCC(=O)Nc2ccc(OC)cc2)nnc1-c1ccco1 | – | – | – | – | – | –
O=C(Nc1ccc(Cl)cc1)N1CCc2ccccc2C1 | 63 | – | – | – | – | –
COc1cc(NC(=O)c2noc3c2CCCC3)c(OC)cc1Cl | 55.3 | – | – | – | – | –
O=C(/C=C/c1ccc(S(=O)(=O)NCc2ccco2)cc1)N1CCN(c2ccccc2)CC1 | – | – | – | – | – | –
CCOc1cc2[nH]c(=S)n(Cc3ccc(C)o3)c(=O)c2cc1OCC | 65.2 | – | – | – | – | –
SMILES | AHR activator | APOBEC3G inh | UCH37 inh | PolyA inhibitor | APOBEC3A inh | Arrestin-AP2 inh
COc1ccccc1C(=O)NC(=S)Nc1ccc(Cc2ccncc2)cc1 | – | – | – | – | – | –
Cc1ccc(C=NNC(=S)NC(C)C)o1 | · | · | – | · | · | ·
O=C(O)COc1ccccc1/C=N/NC(=O)c1cc2ccccc2cc1O | 58 | – | · | – | – | –
Cc1cc2nc(-c3ccc(=O)[nH]c3)n(Cc3ccccc3)c2cc1C | 79 | – | · | – | – | –
COc1ccc(NC(=O)Nc2ccc(OC)cc2)cc1 | – | – | · | – | – | –
O=C(Nc1cccc2ccccc12)/C(Cl)=C/c1ccccc1 | 68 | – | – | – | – | –
CCOc1ccc(C(=O)NN=Cc2ccccc2[N+](=O)[O-])cc1 | · | · | – | · | · | ·
CC(NC(=O)c1ccc(Br)cc1)c1ccccc1 (configuration not stated) | – | – | – | 70 | – | –
O=C(CSc1nc2ccccc2c(=O)n1-c1ccccc1Cl)NCC1CCCO1 (configuration not stated) | – | – | – | · | – | –
Cc1cc(C(=O)NN=Cc2ccc(O)c([N+](=O)[O-])c2)c(C)n1-c1ccc(F)cc1 | · | · | – | · | · | ·
COc1ccc2c(c1)C1=NN(/C(C)=C\C(C)=O)C(c3ccccc3)C1CC2 (configuration not stated) | 84 | – | – | – | – | –
O=C(/C=C/c1ccc(Cl)cc1)N(Cc1ccccc1)c1ccccn1 | – | – | 27 | – | – | –
CC(C)(C)OC(=O)CNC(=O)c1[nH]cnc1C(=O)NCC(=O)OCc1ccccc1 | – | – | 31 | – | – | –
COc1cc(OC)cc(C(=O)NC(=S)Nc2cccnc2)c1 | – | – | – | – | – | –
O=c1[nH]c(S)c(/C=C2\C=Nc3ccccc32)s1 | 57 | – | – | – | – | –
COc1cc(/C=C2\SC(=O)N(Cc3ccc(Cl)cc3)C2=O)cc([N+](=O)[O-])c1O | · | · | 22 | · | · | –
O=S(=O)(/N=C/c1c(O)ccc2ccccc12)c1ccccc1 | – | – | · | – | – | –
C/C(=C\C(=O)c1ccc(Br)cc1)NCc1ccc(C)cc1 | – | – | – | – | – | –
COc1cc2c(cc1NC(=O)COc1ccc3ccccc3c1)oc1ccccc12 | – | – | – | – | – | –
CCOC(=O)c1c(C)[nH]c(C(=O)NN=Cc2cc([N+](=O)[O-])ccc2O)c1C | · | · | – | · | · | ·
ON=C1CC(O)Cc2nonc21 (configuration not stated) | · | · | – | · | · | ·
Cc1ccc(NC(=O)c2ccc3c(c2)OCO3)cc1Cl | – | – | – | – | – | –
CCn1c(=O)cc(OCC(=O)Nc2ccccc2C#N)c2ccccc21 | 72.5 | – | – | – | – | –
COc1cc(-c2ccccc2)nc2ccccc12 | 48 | – | – | – | – | –
O=C(O)C1CC(c2ccccc2)=NO1 (configuration not stated) | – | – | – | – | – | –
COc1ccc2c(c1)sc1nc(-c3ccccc3)cn12 | 56.5 | – | · | – | – | –
